Assay [1] deals with T1, Transient receptor potential cation channel subfamily V member 1 (Homo sapiens, UniProt Q8NER1). The assay can be described thus: Maximal agonist activity on human recombinant TRPV1-mediated enhancement of intracellular calcium concentration in HEK293 cells at 10 uM. Format: functional, cell-based. The procedure, abridged: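 Fluo-3-loaded HEK-293 cells overexpressing human TRPV1, in Tyrode pH 7.4 at 25 °C, fluorescence ex 488/em 540 nm. Compound at 10 µM. Peak rise in intracellular Ca2+ expressed as percent of the response to ionomycin (4 µM).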

For the next assay, the system named is RBL-2H3. The assay can be described thus: Inhibition of AEA uptake in RBL2H3 cells. Format: functional, cell-based, Rattus norvegicus, Wistar. In a few lines:
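RBL-2H3 cells incubated 5 min at 37 °C with [14C]AEA (2.4 µM, 10 000 cpm), with or without varying inhibitor concentrations. Medium extracted with CHCl3/CH3OH 2:1. Residual [14C]AEA in the lyophilized organic phase was measured by scintillation counting as an index of uptake.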

A further assay is filed under the species Rattus norvegicus. The assay can be described thus: Metabolic stability in rat brain membrane assessed by inhibition of AEA hydrolysis. Format: ADME. The procedure, abridged: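 Mixture extracted with 2 volumes CHCl3/CH3OH 2:1. [14C]ethanolamine in the aqueous phase counted by scintillation. Value is the concentration giving 50% inhibition of hydrolysis.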

A further assay deals with Cannabinoid receptor 1 (Homo sapiens, UniProt P21554). Description: Binding affinity to human recombinant CB1 receptor expressed in COS cells. Format: cell-based.
For another assay, the target named is Cannabinoid receptor 2 (Homo sapiens, UniProt P34972). The assay can be described thus: Binding affinity to human recombinant CB2 receptor expressed in COS cells. Format: cell-based.
Assay [2] concerns the target T1, Transient receptor potential cation channel subfamily V member 1. The assay can be described thus: Agonist activity on human recombinant TRPV1-mediated enhancement of intracellular calcium concentration in HEK293 cells. Format: functional, cell-based. The procedure, abridged:
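HEK-293 cells stably overexpressing human TRPV1, plated on poly-L-lysine the day before. Loaded 2 h at 25 °C with 4 µM Fluo-3 methyl ester (0.04% Pluronic), washed, trypsinized and resuspended in Tyrode pH 7.4. Stirred-cuvette fluorescence (ex 488/em 540 nm) at 25 °C, read before and after compound at various concentrations. EC50 is the concentration giving half-maximal stimulation.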

Setting [3] is: Rattus norvegicus, Wistar, RBL-2H3, read-out: IC50.
[4] abbreviates: Rattus norvegicus, Brain, read-out: IC50.

The values that follow come from ChEMBL document CHEMBL1146088 (J Med Chem, 2006).

Bounds are passed on as bounds.

Cannabinoid receptor 1, sequence (P21554 whole entry): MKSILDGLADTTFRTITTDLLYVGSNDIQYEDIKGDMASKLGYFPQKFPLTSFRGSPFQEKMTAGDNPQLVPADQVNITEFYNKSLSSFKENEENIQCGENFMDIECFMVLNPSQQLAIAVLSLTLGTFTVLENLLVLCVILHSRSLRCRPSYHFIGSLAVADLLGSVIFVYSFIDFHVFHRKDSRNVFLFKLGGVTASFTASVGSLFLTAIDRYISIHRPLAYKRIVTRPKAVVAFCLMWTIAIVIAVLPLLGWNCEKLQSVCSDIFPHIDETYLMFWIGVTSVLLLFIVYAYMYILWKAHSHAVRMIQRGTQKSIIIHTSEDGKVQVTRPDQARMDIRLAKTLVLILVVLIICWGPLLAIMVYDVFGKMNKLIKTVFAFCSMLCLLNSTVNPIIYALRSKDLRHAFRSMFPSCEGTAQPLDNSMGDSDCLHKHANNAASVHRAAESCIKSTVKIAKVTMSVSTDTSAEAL
T1 sequence (Q8NER1 whole entry): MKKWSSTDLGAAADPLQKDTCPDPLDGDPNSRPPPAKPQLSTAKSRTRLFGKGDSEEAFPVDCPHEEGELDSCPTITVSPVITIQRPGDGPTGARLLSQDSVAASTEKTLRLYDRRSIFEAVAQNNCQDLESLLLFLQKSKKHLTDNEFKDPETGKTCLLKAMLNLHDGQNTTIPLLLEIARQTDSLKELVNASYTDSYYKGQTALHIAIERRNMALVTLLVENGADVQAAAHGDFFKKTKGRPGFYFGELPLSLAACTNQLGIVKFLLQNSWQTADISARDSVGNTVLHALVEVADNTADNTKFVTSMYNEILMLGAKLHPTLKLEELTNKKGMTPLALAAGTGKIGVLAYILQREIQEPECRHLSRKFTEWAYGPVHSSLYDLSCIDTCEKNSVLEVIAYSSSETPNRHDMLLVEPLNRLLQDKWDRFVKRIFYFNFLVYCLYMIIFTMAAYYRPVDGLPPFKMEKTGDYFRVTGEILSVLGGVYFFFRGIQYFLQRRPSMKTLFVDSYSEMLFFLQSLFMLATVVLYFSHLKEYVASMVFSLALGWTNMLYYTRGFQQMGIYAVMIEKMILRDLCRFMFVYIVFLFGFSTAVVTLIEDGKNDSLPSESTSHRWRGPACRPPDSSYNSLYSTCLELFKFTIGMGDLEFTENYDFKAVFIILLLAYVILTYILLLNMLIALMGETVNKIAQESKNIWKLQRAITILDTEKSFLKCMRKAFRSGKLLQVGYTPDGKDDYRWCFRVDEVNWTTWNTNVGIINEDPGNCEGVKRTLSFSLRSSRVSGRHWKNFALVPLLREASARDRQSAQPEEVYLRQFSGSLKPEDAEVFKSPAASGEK
Cannabinoid receptor 2, sequence (P34972 whole entry): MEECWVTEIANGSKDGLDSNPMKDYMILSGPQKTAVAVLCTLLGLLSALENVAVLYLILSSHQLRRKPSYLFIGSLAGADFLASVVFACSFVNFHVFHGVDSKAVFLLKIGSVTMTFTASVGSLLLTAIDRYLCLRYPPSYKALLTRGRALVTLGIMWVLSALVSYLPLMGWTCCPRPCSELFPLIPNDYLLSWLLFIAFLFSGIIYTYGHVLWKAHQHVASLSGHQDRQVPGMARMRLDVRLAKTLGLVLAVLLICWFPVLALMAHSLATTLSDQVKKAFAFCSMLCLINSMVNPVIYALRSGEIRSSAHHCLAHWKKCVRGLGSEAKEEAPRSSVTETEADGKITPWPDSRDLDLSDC

As for `CCCCCCCC/C=C\CCCCCCCC(=O)ONCCO`, the Emax in assay [1] amounted to 14.3%. Further, the results for the IC50 in the assay with RBL-2H3 (setting [3]) and in the assay filed under Rattus norvegicus (setting [4]) were more than 25 µM and more than 50 µM, respectively. Besides, the inhibition constant (Ki) is more than 10 µM at Cannabinoid receptor 1 (read-out: Ki) and 8.6 µM on Cannabinoid receptor 2 (read-out: Ki).
For the compound `CCCCCCCCCCCCCCCC(=O)ONCCO`, in assay [1], the Emax was found to be 1.8%. For the same compound, the IC50 in the assay with RBL-2H3 (setting [3]) is more than 25 µM; in the assay listed under Rattus norvegicus (setting [4]), more than 50 µM. For the same compound, the Ki on Cannabinoid receptor 1 (read-out: Ki) and at Cannabinoid receptor 2 (read-out: Ki) was more than 10 µM in each case.
For `CCCCCCCCCCCCCCCC(=O)N(O)CCO`, the Emax in assay [1] is 37%. The IC50 in the assay on RBL-2H3 (setting [3]) was more than 25 µM; in the assay filed under Rattus norvegicus (setting [4]), more than 50 µM. The half-maximal effective concentration (EC50) in assay [2] (read-out: EC50) was determined as 600 nM. The Ki on Cannabinoid receptor 1 (read-out: Ki) and at Cannabinoid receptor 2 (read-out: Ki) was more than 10 µM each time.
On to `CCCCC/C=C\C/C=C\C/C=C\C/C=C\CCCC(=O)NCCO` [ANANDAMIDE], for which the Emax in assay [1] was found to be 54.7%. The values for the IC50 in the assay on RBL-2H3 (setting [3]) and in the assay listed under Rattus norvegicus (setting [4]) were 14.5 µM and 19 µM, respectively. Further, the 50% effective concentration (EC50) in assay [2] (read-out: EC50) came out at 490 nM.
For `CCCCCCCC/C=C\CCCCCCCC(=O)NCCO` [OLEOYLETHANOLAMIDE], the Emax in assay [1] came out at 50.1%. For the same compound, the IC50 came out at 20 µM in the assay on RBL-2H3 (setting [3]) and 23 µM in the assay filed under Rattus norvegicus (setting [4]). Moreover, in assay [2] (read-out: EC50), the EC50 worked out at 890 nM. In addition, the figures for the Ki at Cannabinoid receptor 1 (read-out: Ki) and on Cannabinoid receptor 2 (read-out: Ki) were 1.1 µM and more than 10 µM, respectively.
For `CCCCC/C=C\C/C=C\C/C=C\C/C=C\CCCC(=O)NOCCO`, the Emax in assay [1] is 58.5%. In addition, the IC50 in the assay on RBL-2H3 (setting [3]) was more than 25 µM; in the assay filed under Rattus norvegicus (setting [4]), 25 µM. Moreover, the EC50 in assay [2] (read-out: EC50) amounted to 250 nM. Further, the values for the Ki at Cannabinoid receptor 1 (read-out: Ki) and at Cannabinoid receptor 2 (read-out: Ki) were 0.47 µM and 0.081 µM, respectively.
For `CCCCCCCC/C=C\CCCCCCCC(=O)N(O)CCO`, the maximum response (Emax) in assay [1] was found to be 53.5%. Moreover, the half-inhibitory concentration (IC50) in the assay on RBL-2H3 (setting [3]) is 20 µM; in the assay listed under Rattus norvegicus (setting [4]), more than 50 µM. The EC50 in assay [2] (read-out: EC50) was 400 nM. Also, the Ki at Cannabinoid receptor 1 (read-out: Ki) is more than 10 µM; on Cannabinoid receptor 2 (read-out: Ki), 5.4 µM.
Regarding `CCCCC/C=C\C/C=C\C/C=C\C/C=C\CCCC(=O)ONCCO`, the maximum response (Emax) in assay [1] was found to be 28%. Further, the half-inhibitory concentration (IC50) was more than 25 µM in the assay on RBL-2H3 (setting [3]) and more than 50 µM in the assay listed under Rattus norvegicus (setting [4]). In addition, the values for the inhibition constant Ki at Cannabinoid receptor 1 (read-out: Ki) and at Cannabinoid receptor 2 (read-out: Ki) were 3.5 µM and 2.4 µM, respectively.
On to `CCCCCCCC/C=C\CCCCCCCC(=O)NOCCO`, for which, in assay [1], the Emax turned out to be 50%. Also, the IC50 with RBL-2H3 (setting [3]) is 22.5 µM; in the assay filed under Rattus norvegicus (setting [4]) it was more than 50 µM. Also, the half-maximal effective concentration (EC50) in assay [2] (read-out: EC50) is 320 nM. For the same compound, the values for the Ki on Cannabinoid receptor 1 (read-out: Ki) and at Cannabinoid receptor 2 (read-out: Ki) were more than 10 µM and 3.8 µM, respectively.
`CCCCCCCCCCCCCCCC(=O)NCCO` [PALMIDROL]: the half-inhibitory concentration (IC50) result in the assay on RBL-2H3 (rbl-2h3) and in the assay filed under Rattus norvegicus was “Not Active” throughout. For the same compound, the EC50 entry in assay [2] (hek293) is recorded as “Not Active”. The Ki entry at Cannabinoid receptor 1 (cos) and on Cannabinoid receptor 2 (cos) was “Not Active” in each case.
Regarding `CCCCCCCCCCCCCCCC(=O)NOCCO`, the maximal effect (Emax) in assay [1] was 11.2%. The results for the IC50 in the assay with RBL-2H3 (setting [3]) and in the assay listed under Rattus norvegicus (setting [4]) were more than 25 µM and more than 50 µM, respectively. Further, the inhibitory constant (Ki) at Cannabinoid receptor 1 (read-out: Ki) and on Cannabinoid receptor 2 (read-out: Ki) was more than 10 µM in each case.
Regarding `CCCCC/C=C\C/C=C\C/C=C\C/C=C\CCCC(=O)N(O)CCO`, the maximum response (Emax) in assay [1] was 55.3%. Also, the values for the half-inhibitory concentration (IC50) in the assay on RBL-2H3 (setting [3]) and in the assay listed under Rattus norvegicus (setting [4]) were more than 25 µM and more than 50 µM, respectively. In addition, in assay [2] (read-out: EC50), the half-maximal effective concentration (EC50) is 260 nM. The Ki was 3.9 µM at Cannabinoid receptor 1 (read-out: Ki) and 1.9 µM at Cannabinoid receptor 2 (read-out: Ki).
